The text below walks through data of ChEMBL document CHEMBL2375318, “Design, synthesis and antimicrobial activity of novel benzothiazole analogs” (Eur J Med Chem, 2013).

Structures are written as SMILES. Converted amounts (≈) assume the structure as drawn.

One may read the MIC as the lowest concentration found to suppress growth.

The subject of series [1] is Candida albicans. The series can be described thus: Antifungal activity against Candida albicans ATCC 90028 after 18 to 24 hrs by micro-dilution metho. In kind it is functional. The procedure, abridged: (§1)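 Broth micro-dilution MIC, fungi. Fresh broth cultures were made in normal saline. Compounds were serially diluted in microtiter plates across 8 concentrations, 100 down to 0.78. Standardized inoculum was 1–2 × 10^7 cfu/ml. Medium was Sabouraud dextrose pH 7.3 ± 0.2. Plates were incubated aerobically at 37 °C for 18–24 h. MIC is the lowest concentration with no visible growth or turbidity versus control. Fluconazole was the reference.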
A general note: In broth dilution the organism is exposed to a series of concentrations in liquid medium.

The next series deals with Enterococcus faecalis. The series can be described thus: Antimicrobial activity against Enterococcus faecalis clinical isolate after 18 to 24 hrs by micro-dilution method. In kind it is functional.
A further series deals with Klebsiella pneumoniae. The series can be described thus: Antimicrobial activity against Klebsiella pneumoniae clinical isolate after 18 to 24 hrs by micro-dilution method. Type of series: functional.
A further series concerns Salmonella typhi. The series can be described thus: Antimicrobial activity against Salmonella typhi MTCC 3216 after 18 to 24 hrs by micro-dilution method. In kind it is functional, Salmonella enterica subsp. enterica serovar Typhi. The following applies: Salmonella enterica. The procedure, abridged: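 Broth microdilution with twofold serial dilutions from 100 down to 0.78, eight concentrations. Fresh cultures were made up in normal saline, and 0.1 ml of standardized inoculum (1–2 × 10^7 cfu/ml) was added per well. Plates were incubated aerobically at 37 °C for 18–24 h on Mueller-Hinton agar/Luria broth. MIC was the lowest concentration with no visible turbidity compared with the control.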

A further series concerns Aspergillus niger. The series can be described thus: Antimicrobial activity against Aspergillus niger clinical isolate after 18 to 24 hrs by micro-dilution method. In kind it is functional. The procedure, abridged:
as §1

In the next series the test system is Candida tropicalis. The series can be described thus: Antifungal activity against Candida tropicalis ATCC 750 after 18 to 24 hrs by micro-dilution method. In kind it is functional. The procedure, abridged: as §1
Series [2] relates to Candida albicans. Put plainly: Antifungal activity against Candida albicans clinical isolate after 18 to 24 hrs by micro-dilution method. In kind it is functional. The procedure, abridged: as §1
The nature of series [3]: Cytotoxicity against human RBC assessed as hemolytic activity at 100 uM after 1 hr by spectophotometry. Type of series: cell-based, Erythrocyte. The settings on record: red blood cells (RBC), read-out: Activity. The procedure, abridged: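 Hemolysis, fresh human blood. RBCs were washed three times in PBS (spun 3000 rpm, 7 min, room temperature) and adjusted to 5×10^8 cells/ml. Cell suspension was added to buffer holding 100 μM compound in 1% v/v DMSO/PBS. Controls were 1% DMSO/PBS and sterile water. Samples were shaken at 37 °C for 1 h, spun at 1300 rpm for 5 min, and supernatant absorbance read at 540 nm.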

A further series has as its system Escherichia coli. Put plainly: Antimicrobial activity against Escherichia coli ATCC 35218 after 18 to 24 hrs by micro-dilution method. Type of series: functional.
The subject of another series is Pseudomonas aeruginosa. The series can be described thus: Antimicrobial activity against Pseudomonas aeruginosa ATCC 27893 after 18 to 24 hrs by micro-dilution method. Type of series: functional.
A further series relates to Staphylococcus aureus. The series can be described thus: Antimicrobial activity against Staphylococcus aureus ATCC 25323 after 18 to 24 hrs by micro-dilution method. In kind it is functional.
The next series relates to Shigella boydii. The series can be described thus: Antimicrobial activity against Shigella boydii clinical isolate after 18 to 24 hrs by micro-dilution method. Type of series: functional.
A further series has as its system Pichia kudriavzevii. Put plainly: Antifungal activity against Candida krusei ATCC 6258 after 18 to 24 hrs by micro-dilution method. In kind it is functional. The procedure, abridged:
as §1

A further series concerns Aspergillus fumigatus. Put plainly: Antimicrobial activity against Aspergillus fumigatus clinical isolate after 18 to 24 hrs by micro-dilution method. In kind it is functional. The procedure, abridged: as §1
The subject of another series is Cryptococcus neoformans. Put plainly: Antifungal activity against Cryptococcus neoformans clinical isolate after 18 to 24 hrs by micro-dilution method. In kind it is functional. The procedure, abridged:
as §1

With `Clc1ccc(-n2cc(CN(Cc3cn(-c4ccc(Cl)cc4)nn3)c3nc4ccccc4s3)nn2)cc1`, the MIC in the series with Candida albicans [1] turned out to be 6.25 mg/L (≈ 11.7 µM); with Enterococcus faecalis, 3.12 mg/L (≈ 5.85 µM); against Klebsiella pneumoniae, 50 mg/L (≈ 93.7 µM); with Salmonella typhi, 6.25 mg/L (≈ 11.7 µM); against Aspergillus niger, 6.25 mg/L (≈ 11.7 µM); in the series with Candida tropicalis, 12.5 mg/L (≈ 23.4 µM). Further, the MIC was 25 mg/L (≈ 46.9 µM) in the series on Candida albicans [2]; 12.5 mg/L (≈ 23.4 µM) with Escherichia coli; 6.25 mg/L (≈ 11.7 µM) against Pseudomonas aeruginosa; 6.25 mg/L (≈ 11.7 µM) with Staphylococcus aureus; over 100 mg/L against Shigella boydii; 6.25 mg/L (≈ 11.7 µM) against Pichia kudriavzevii. Besides, the minimal inhibitory concentration (MIC) was determined as 6.25 mg/L (≈ 11.7 µM) against Aspergillus fumigatus and 3.12 mg/L (≈ 5.85 µM) in the series with Cryptococcus neoformans. For the same compound, the hemolysis at 1 h, 100 µM in [3] was 4.35%.
`c1ccc2c(-n3cc(CN(Cc4cn(-c5cccc6ccccc56)nn4)c4nc5ccccc5s4)nn3)cccc2c1`: the MIC in the series on Candida albicans [1], in the series on Enterococcus faecalis, against Klebsiella pneumoniae, against Salmonella typhi, with Aspergillus niger and with Candida tropicalis was over 100 mg/L throughout. Besides, the MIC with Candida albicans [2], in the series with Escherichia coli, against Pseudomonas aeruginosa, with Staphylococcus aureus, in the series on Shigella boydii and against Pichia kudriavzevii was over 100 mg/L in each case. Also, the MIC in the series on Aspergillus fumigatus and against Cryptococcus neoformans was over 100 mg/L throughout. The hemolysis at 1 h, 100 µM in series [3] was determined as 34%.
For the compound `Clc1cccc(-n2cc(CN(Cc3cn(-c4cccc(Cl)c4Cl)nn3)c3nc4ccccc4s3)nn2)c1Cl`, the MIC with Candida albicans [1] is over 100 mg/L; with Enterococcus faecalis, over 100 mg/L; in the series on Klebsiella pneumoniae, over 100 mg/L; against Salmonella typhi it was 100 mg/L (≈ 166 µM); against Aspergillus niger it was over 100 mg/L; in the series with Candida tropicalis, over 100 mg/L. Moreover, the minimum inhibitory concentration (MIC) is 25 mg/L (≈ 41.5 µM) in the series with Candida albicans [2]; over 100 mg/L in the series on Escherichia coli; over 100 mg/L against Pseudomonas aeruginosa; 50 mg/L (≈ 83 µM) with Staphylococcus aureus; over 100 mg/L against Shigella boydii; over 100 mg/L in the series with Pichia kudriavzevii. The MIC against Aspergillus fumigatus was over 100 mg/L; against Cryptococcus neoformans, 3.12 mg/L (≈ 5.18 µM). Besides, in series [3], the hemolysis at 1 h, 100 µM is 37.7%.
Regarding `Fc1ccc(-n2cc(CN(Cc3cn(-c4ccc(F)c(Cl)c4)nn3)c3nc4ccccc4s3)nn2)cc1Cl`, the MIC with Candida albicans [1] is 6.25 mg/L (≈ 11 µM); with Enterococcus faecalis it was 3.12 mg/L (≈ 5.48 µM); against Klebsiella pneumoniae it was 50 mg/L (≈ 87.8 µM); in the series on Salmonella typhi, 6.25 mg/L (≈ 11 µM); in the series on Aspergillus niger, 6.25 mg/L (≈ 11 µM); in the series on Candida tropicalis, 12.5 mg/L (≈ 22 µM). In addition, the minimal inhibitory concentration (MIC) against Candida albicans [2] was 25 mg/L (≈ 43.9 µM); against Escherichia coli it was 25 mg/L (≈ 43.9 µM); against Pseudomonas aeruginosa, 3.12 mg/L (≈ 5.48 µM); in the series with Staphylococcus aureus it was 6.25 mg/L (≈ 11 µM); in the series on Shigella boydii, 100 mg/L (≈ 176 µM); in the series on Pichia kudriavzevii, 3.12 mg/L (≈ 5.48 µM). Further, the minimal inhibitory concentration (MIC) with Aspergillus fumigatus was determined as 25 mg/L (≈ 43.9 µM); against Cryptococcus neoformans it was 1.56 mg/L (≈ 2.74 µM). Besides, in [3], the hemolysis at 1 h, 100 µM worked out at 5.32%.
In the case of `CCCCCc1ccc(-n2cc(CN(Cc3cn(-c4ccc(CCCCC)cc4)nn3)c3nc4ccccc4s3)nn2)cc1`, the MIC in the series with Candida albicans [1] is over 100 mg/L; against Enterococcus faecalis, over 100 mg/L; against Klebsiella pneumoniae it was over 100 mg/L; against Salmonella typhi, over 100 mg/L; in the series with Aspergillus niger it was over 100 mg/L; in the series with Candida tropicalis it was 12.5 mg/L (≈ 20.7 µM). Besides, the MIC against Candida albicans [2], in the series on Escherichia coli, in the series with Pseudomonas aeruginosa, against Staphylococcus aureus, in the series with Shigella boydii and in the series on Pichia kudriavzevii was over 100 mg/L each time. In addition, the MIC against Aspergillus fumigatus and against Cryptococcus neoformans was over 100 mg/L in each case. In addition, the hemolysis at 1 h, 100 µM in series [3] is 3.28%.
Consider `FC(F)(F)Oc1ccc(-n2cc(CN(Cc3cn(-c4ccc(OC(F)(F)F)cc4)nn3)c3nc4ccccc4s3)nn2)cc1`, for which the MIC is 3.12 mg/L (≈ 4.93 µM) in the series on Candida albicans [1]; 12.5 mg/L (≈ 19.8 µM) with Enterococcus faecalis; 12.5 mg/L (≈ 19.8 µM) against Klebsiella pneumoniae; over 100 mg/L in the series with Salmonella typhi; 12.5 mg/L (≈ 19.8 µM) against Aspergillus niger; 12.5 mg/L (≈ 19.8 µM) in the series with Candida tropicalis. Moreover, the MIC against Candida albicans [2] amounted to 12.5 mg/L (≈ 19.8 µM); in the series on Escherichia coli, 25 mg/L (≈ 39.5 µM); against Pseudomonas aeruginosa, 25 mg/L (≈ 39.5 µM); in the series on Staphylococcus aureus it was 12.5 mg/L (≈ 19.8 µM); with Shigella boydii, 100 mg/L (≈ 158 µM); with Pichia kudriavzevii, 12.5 mg/L (≈ 19.8 µM). Besides, the results for the minimum inhibitory concentration (MIC) in the series with Aspergillus fumigatus and against Cryptococcus neoformans were 25 mg/L (≈ 39.5 µM) and 3.12 mg/L (≈ 4.93 µM), respectively. Also, in series [3], the hemolysis at 1 h, 100 µM turned out to be 9.12%.
